Results: ChEMBL document CHEMBL2021789, “Molecular docking and enzymatic evaluation to identify selective inhibitors of aspartate semialdehyde dehydrogenase” (Bioorg Med Chem, 2012)

Legend:
[1] = Competitive inhibition of Vibrio cholerae ASADH using aspartyl semialdehyde as substrate by Dixon plot analysis
In short: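 Recombinant V. cholerae ASADH, reverse reaction, room temperature, in 120 mM CHES pH 8.6, 200 mM KCl and 20% DMSO. Final levels: ASA 1 mM, NADP 1.5 mM, phosphate 20 mM. Enzyme added to start; inhibitor serially diluted across wells. NADPH rise read at 340 nm; initial velocities fitted to Dixon equation assuming ASA-competitive inhibition to give Ki.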

[2] = Competitive inhibition of Streptococcus pneumoniae ASADH using aspartyl semialdehyde as substrate using Dixon plot analysis
In short: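 Recombinant S. pneumoniae enzyme, reverse reaction read as NADPH rise at 340 nm, room temperature. Buffer: 120 mM CHES pH 8.6, 200 mM KCl, 20% DMSO for DMSO-soluble inhibitors. Substrates: 1 mM ASA, 1.5 mM NADP, 20 mM phosphate. Enzyme added last; inhibitor serially diluted. Initial velocities fitted to Dixon equation assuming competition with ASA.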

[3] = Competitive inhibition of Vibrio cholerae ASADH using different concentration of aspartyl semialdehyde as substrate by spectrophotometry
In short: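 Recombinant V. cholerae ASADH, reverse reaction at room temperature in 120 mM CHES pH 8.6, 200 mM KCl, 20% DMSO, with NADP and phosphate. ASA varied at several fixed inhibitor concentrations. NADPH formation read at 340 nm; initial-rate data fitted to standard inhibition-type models.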

SMILES | Ki [1] | Ki [2] | Ki [3]
O=c1[nH]c2ccc([N+](=O)[O-])cc2[nH]1 | 1100 µM | 400 µM | –
O=C(O)c1ccc([N+](=O)[O-])cn1 | 2100 µM | 1200 µM | –
Cn1c(=O)n(C)c2cc([N+](=O)[O-])ccc21 | > 130 µM | 86 µM | 24 µM
CCn1c(=O)n(CC)c2cc([N+](=O)[O-])ccc21 | – | > 4000 µM | –
CN1C(=O)c2ccc([N+](=O)[O-])cc2C1=O | 1100 µM | 890 µM | –
CCN1C(=O)c2ccc([N+](=O)[O-])cc2C1=O | – | > 4000 µM | –
O=C(O)c1ccc(C(=O)O)nc1 [PYRIDINE-2,5-DICARBOXYLIC ACID] | 1200 µM | 690 µM | –
COC(=O)c1cc(C(=O)Nc2ccc([N+](=O)[O-])cc2)cc(C(=O)OC)c1 | – | > 20000 µM | –
O=C1NC(=O)c2cc([N+](=O)[O-])c(Cl)cc21 | 180 µM | 150 µM | 197 µM
COC(=O)c1ccc([N+](=O)[O-])cn1 | – | > 20000 µM | –
O=C(O)c1cc(C(=O)O)cc(C(=O)Nc2ccc([N+](=O)[O-])cc2)c1 | 180 µM | 110 µM | –
O=C1NC(=O)c2cc([N+](=O)[O-])ccc21 | 2600 µM | 3300 µM | –
COC(=O)c1ccc(C(=O)OC)nc1 | – | > 20000 µM | –
